From ChEMBL document CHEMBL2203116, “Synthesis and evaluation of novel carbon-11 labeled oxopurine analogues for positron emission tomography imaging of translocator protein (18 kDa) in peripheral organs” (J Med Chem, 2011)
Blank lines part the entries; values can stand above or below the compound they belong to.

Legend:
[1] = test system: Heart; assay: Drug uptake in iv dosed Sprague-Dawley rat heart after 10 mins by PET scanning; assay type: ADME, organism-based; conditions: in vivo
Outline: (§1)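 Comparator radioligand 15–20 MBq/200 μL (0.15–0.18 nmol) injected iv into isoflurane-anesthetized male Sprague-Dawley rats. ROI time–activity curves for lung, heart, kidney, liver and cardiac blood pool. Uptake as decay-corrected SUV normalized to injected activity and body weight. n = 4, mean ± SD.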

[2] = test system: Kidney; assay: Drug uptake in iv dosed Sprague-Dawley rat kidney after 10 mins by PET scanning; assay type: ADME, organism-based; conditions: in vivo; outline: as §1
[3] = test system: Lung; assay: Drug uptake in iv dosed Sprague-Dawley rat lung after 1 min by PET scanning; assay type: ADME, organism-based; conditions: in vivo; outline: as §1
[4] = test system: Liver; assay: Drug uptake in iv dosed Sprague-Dawley rat liver upto 30 mins by PET scanning; assay type: ADME, organism-based; conditions: in vivo, 0.5 h; outline: as §1
[5] = test system: Kidney; assay: Drug uptake in iv dosed Sprague-Dawley rat kidney upto 30 mins by PET scanning; assay type: ADME, organism-based; conditions: in vivo, 0.5 h; outline: as §1
[6] = test system: Heart; assay: Drug uptake in iv dosed Sprague-Dawley rat heart upto 30 mins by PET scanning; assay type: ADME, organism-based; conditions: in vivo, 0.5 h; outline: as §1
[7] = test system: Blood; assay: Drug uptake in iv dosed Sprague-Dawley rat cardiac blood pool up to 30 mins by PET scanning; assay type: ADME, organism-based; conditions: in vivo, 0.5 h; outline: as §1
[8] = test system: Lung; assay: Drug uptake in iv dosed Sprague-Dawley rat lung after 27.5 mins by PET scanning; assay type: ADME, organism-based; conditions: in vivo; outline: as §1
[9] = Lipophilicity, log D of the compound in octanol-phosphate buffer at pH 7.4 by shake flask method; assay type: physicochemical
Outline: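 Radioligand (~200000 cpm) shaken with n-octanol (3.0 g) and 0.1 M sodium phosphate buffer pH 7.4 (3.0 g). Vortexed 3 min at room temperature, centrifuged 3500 rpm for 5 min. Phases weighed and counted; organic layer repartitioned until consistent. LogD = log of the cpm/g octanol to cpm/g buffer ratio. Triplicate.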

[10] = molecular target: Translocator protein (Rattus norvegicus, UniProt P16257); assay: Displacement of [11C]-PK-11195 from TPSO in Sprague-Dawley rat brain homogenate after 30 mins by gamma counting; assay type: tissue-based
Chain of Translocator protein (P16257 whole entry, looked up): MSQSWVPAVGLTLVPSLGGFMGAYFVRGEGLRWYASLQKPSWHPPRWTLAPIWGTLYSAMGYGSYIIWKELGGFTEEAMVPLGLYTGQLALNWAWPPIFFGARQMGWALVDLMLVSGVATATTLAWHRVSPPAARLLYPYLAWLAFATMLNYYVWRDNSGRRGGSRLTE

[11] = test system: Intestine; assay: Drug uptake in Sprague-Dawley rat small intestine at 0.18 nmol, iv up to 30 mins by PET scanning; assay type: ADME, organism-based; conditions: in vivo, 0.5 h
Outline: (§2)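 Male Sprague-Dawley rats (6–8 weeks old), isoflurane-anesthetized, prone. ROIs on lung, heart, kidney, liver, small intestine and cardiac blood pool. Uptake decay-corrected to injection time and expressed as SUV (body-weight normalized). n = 4, mean ± SD.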

[12] = test system: Heart; assay: Drug uptake in Sprague-Dawley rat heart at 0.18 nmol, iv after 27.5 mins by PET scanning; assay type: ADME, organism-based; conditions: in vivo
Outline: (§3)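 Isoflurane-anesthetized male Sprague-Dawley rats lay prone and received an iv bolus of [11C]radioligand in 200 μL. 3D list-mode emission scans ran 30 min from injection. Regions of interest were drawn on the organs and cardiac blood pool. Uptake was decay-corrected to injection time and expressed as SUV (normalized to injected radioactivity and body weight). Values are mean of n = 4.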

[13] = test system: Kidney; assay: Drug uptake in Sprague-Dawley rat kidney at 0.18 nmol, iv up to 30 mins by PET scanning; assay type: ADME, organism-based; conditions: in vivo, 0.5 h; outline: as §2
[14] = test system: Lung; assay: Drug uptake in Sprague-Dawley rat lung at 0.18 nmol, iv pretreated with unlabeled AC-5216 by PET scanning; assay type: ADME, organism-based; conditions: in vivo; outline: as §2
[15] = test system: Blood; assay: Drug uptake in Sprague-Dawley rat cardiac blood pool at 0.18 nmol, iv after 27.5 mins by PET scanning; assay type: ADME, organism-based; conditions: in vivo; outline: as §3
[16] = test system: Blood; assay: Drug uptake in Sprague-Dawley rat cardiac blood pool at 0.18 nmol, iv after 2 mins by PET scanning; assay type: ADME, organism-based; conditions: in vivo; outline: as §3
[17] = test system: Kidney; assay: Drug uptake in Sprague-Dawley rat kidney at 0.18 nmol, iv after 2 mins by PET scanning; assay type: ADME, organism-based; conditions: in vivo; outline: as §2
[18] = test system: Lung; assay: Drug uptake in Sprague-Dawley rat lung at 0.18 nmol, iv up to 30 mins by PET scanning; assay type: ADME, organism-based; conditions: in vivo, 0.5 h; outline: as §2
[19] = test system: Blood; assay: Drug uptake in Sprague-Dawley rat cardiac blood pool at 0.18 nmol, iv up to 30 mins by PET scanning; assay type: ADME, organism-based; conditions: in vivo, 0.5 h; outline: as §3
[20] = test system: Kidney; assay: Drug uptake in Sprague-Dawley rat kidney at 0.18 nmol, iv pretreated with unlabeled AC-5216 by PET scanning; assay type: ADME, organism-based; conditions: in vivo; outline: as §2
[21] = test system: Heart; assay: Drug uptake in Sprague-Dawley rat heart at 0.18 nmol, iv up to 30 mins by PET scanning; assay type: ADME, organism-based; conditions: in vivo, 0.5 h; outline: as §3
[22] = test system: Heart; assay: Drug uptake in Sprague-Dawley rat heart at 0.18 nmol, iv pretreated with unlabeled (R)-PK11195 by PET scanning; assay type: ADME, organism-based; conditions: in vivo
Outline: (§4)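 Isoflurane-anesthetized Sprague-Dawley rats underwent 30-min PET after iv [11C]radioligand, with unlabeled blocker given iv 1 min before tracer. Blockers were (R)-PK11195 at 3.0 mg/kg or AC-5216 at 1.0 mg/kg in 300 μL saline with 10% ethanol and 5% polysorbate 80. Regional uptake was decay-corrected SUV (n = 4).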

[23] = test system: Kidney; assay: Drug uptake in Sprague-Dawley rat kidney at 0.18 nmol, iv after 27.5 mins by PET scanning; assay type: ADME, organism-based; conditions: in vivo; outline: as §2
[24] = test system: Heart; assay: Drug uptake in Sprague-Dawley rat heart at 0.18 nmol, iv after 2 mins by PET scanning; assay type: ADME, organism-based; conditions: in vivo; outline: as §3
[25] = test system: Liver; assay: Drug uptake in Sprague-Dawley rat liver at 0.18 nmol, iv after 27.5 mins by PET scanning; assay type: ADME, organism-based; conditions: in vivo; outline: as §2
[26] = test system: Lung; assay: Drug uptake in Sprague-Dawley rat lung at 0.18 nmol, iv after 27.5 mins by PET scanning; assay type: ADME, organism-based; conditions: in vivo; outline: as §2
[27] = test system: Lung; assay: Drug uptake in Sprague-Dawley rat lung at 0.18 nmol, iv after 2 mins by PET scanning; assay type: ADME, organism-based; conditions: in vivo; outline: as §2
[28] = test system: Heart; assay: Drug uptake in Sprague-Dawley rat heart at 0.18 nmol, iv pretreated with unlabeled AC-5216 by PET scanning; assay type: ADME, organism-based; conditions: in vivo; outline: as §4
[29] = test system: Liver; assay: Drug uptake in Sprague-Dawley rat liver at 0.18 nmol, iv pretreated with unlabeled (R)-PK11195 measured after 27.5 mins by PET scanning relative to control; assay type: ADME, organism-based; conditions: in vivo
Outline: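 Male Sprague-Dawley rats, 6-8 weeks old, under isoflurane, prone. An unlabeled TSPO blocking ligand (3.0 mg/kg) was injected 1 min before the iv radioligand (16-18 MBq/200 μL). A liver ROI was decay-corrected and expressed as SUV normalized to injected activity and body weight. The 27.5-min value was compared with unblocked controls; n = 4.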

[30] = test system: Lung; assay: Drug uptake in Sprague-Dawley rat lung at 0.18 nmol, iv pretreated with unlabeled (R)-PK11195 by PET scanning; assay type: ADME, organism-based; conditions: in vivo; outline: as §2
[31] = test system: Liver; assay: Drug uptake in Sprague-Dawley rat liver at 0.18 nmol, iv pretreated unlabeled AC-5216 measured after 27.5 mins by PET scanning relative to control; assay type: ADME, organism-based; conditions: in vivo
Outline: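 Male Sprague-Dawley rats, 6-8 weeks, isoflurane-anesthetized. A blocking TSPO ligand (1.0 mg/kg, in 300 μL saline with 10% ethanol and 5% polysorbate 80) was injected 1 min before iv radioligand (16-18 MBq/200 μL). Liver ROI as decay-corrected SUV (injected activity, body weight), 27.5-min value versus controls; n = 4.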

[32] = test system: Liver; assay: Drug uptake in Sprague-Dawley rat liver at 0.18 nmol, iv up to 30 mins by PET scanning; assay type: ADME, organism-based; conditions: in vivo, 0.5 h; outline: as §2
[33] = test system: Kidney; assay: Drug uptake in Sprague-Dawley rat kidney at 0.18 nmol, iv pretreated with unlabeled (R)-PK11195 by PET scanning; assay type: ADME, organism-based; conditions: in vivo; outline: as §2
[34] = test system: Liver; assay: Drug uptake in Sprague-Dawley rat liver at 0.18 nmol, iv after 2 mins by PET scanning; assay type: ADME, organism-based; conditions: in vivo; outline: as §2

SMILES: CC[C@@H](C)N([11CH3])C(=O)c1cc2ccccc2c(-c2ccccc2Cl)n1
Drug uptake [1]: Active
Drug uptake [2]: Active
Drug uptake [3]: Active
Drug uptake [4]: Active
Drug uptake [5]: Active
Drug uptake [6]: Active
Drug uptake [7]: Active
Drug uptake [8]: Active

SMILES: CC[C@@H](C)N(C)C(=O)c1cc2ccccc2c(-c2ccccc2Cl)n1 [(R)PK-11195]
logD [9]: 3.74

SMILES: CCN(Cc1ccccc1)C(=O)Cn1c(=O)n(C)c2cnc(-c3ccccc3)nc21
logD [9]: 3.48
Ki [10]: 0.6 nM

The next lines start with the values.

logD [9]: 2.17
Ki [10]: 13.2 nM
SMILES: CCN(Cc1cccnc1)C(=O)Cn1c(=O)n(C)c2cnc(-c3ccccc3)nc21

Drug uptake [11]: Active
SUV [12]: 0.9
Drug uptake [13]: Active
Drug uptake [14]: Not Active
SUV [15]: 0.4
SUV [16]: 3
SUV [17]: 3.3
Drug uptake [18]: Active
Drug uptake [19]: Active
Drug uptake [20]: Not Active
Drug uptake [21]: Active
Drug uptake [22]: Not Active
SUV [23]: 1
SUV [24]: 4.6
SUV [25]: 0.5
SUV [26]: 0.5
SUV [27]: 3.4
Drug uptake [28]: Not Active
fold change (FC) [29]: 1.5
Drug uptake [30]: Not Active
fold change (FC) [31]: 1.5
Drug uptake [32]: Active
Drug uptake [33]: Not Active
SUV [34]: 1.6
SMILES: CCN(Cc1cccnc1)C(=O)Cn1c(=O)n([11CH3])c2cnc(-c3ccccc3)nc21
